Results on four compounds are retold here after ChEMBL document CHEMBL4699430, “Continuous flow synthesis of lipophilic cations derived from benzoic acid as new cytotoxic chemical entities in human head and neck carcinoma cell lines” (RSC Med Chem, 2020).

Active and inactive are the calls of the source. The calls are words filed in the database; no cut-off is given here.

The test system of data set [1] is HEp-2. The data set is described as follows: Decrease in intracellular ATP levels in human Hep-2 cells at 10 to 50 uM incubated for 4 hrs by CellTiter-Glo luminescence assay. The following applies: dose microM 10-50, time 4.0 hrs. A general note: Cellular ATP, detected with luciferase, serves as a proxy for viable cell number.
Data set [2] can be described thus: Selectivity index, ratio of IC50 for human OKF-6/TERT cells to IC50 for human SCC-15 cells after 48 hrs by MTT assay. The conditions noted are these: OKF-6/TERT cells versus SCC-15 cells. The class given is toxicity. A digest of the protocol:
(§1)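 Selectivity index at 48 h is the ratio of the OKF-6/TERT IC50 to the tumour-line IC50. Each IC50 comes from a sigmoidal, variable-slope dose–response curve of the MTT viability assay (1 × 10^4 cells per well, 48 h exposure, absorbance at 570 nm).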
On the technique in general: Tetrazolium assays rely on reduction of a dye to a coloured formazan, in cell work by metabolically active cells.

Data set [3] has as its system CAL-27. Kind of data set: Induction of apoptosis in human CAL-27 cells at 2.5 uM incubated for 48 hrs by annexin-V FITC and PI staining based flow cytometric analysis. The class given is functional, cell-based. An outline of the steps: (§2)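 Cells at 1 × 10^5 per mL exposed to 2.5 μM compound for 48 h at 37 °C in 5% CO2, with 10 μM staurosporine as positive control. Cells stained 5 min at room temperature with annexin V-FITC (488/530) and PI (488/575) in binding buffer; 10 000 events recorded by flow cytometry. Mean ± SD of at least three experiments; ANOVA with Bonferroni post-test.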
A general note: In flow cytometry, cells or beads pass a laser one at a time.

Data set [4] relates to HEp-2. Kind of data set: Cytotoxicity against human HEp-2 cells assessed as reduction in cell viability measured after 48 hrs by MTT assay. The data set is classed as functional, cell-based. The conditions noted are these: HEp-2, 48 h. A digest of the protocol: (§3)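 Cells seeded at 1 × 10^4 per well and left 24 h, then exposed to increasing concentrations for 24, 48 or 72 h. After two PBS washes, 0.5 mg/mL MTT applied for 2 h. Formazan dissolved in DMSO and absorbance read at 570 nm. IC50 taken from a variable-slope dose–response curve.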

In the next data set the test system is SCC-15. Kind of data set: Cytotoxicity against human SCC-15 cells assessed as reduction in cell viability measured after 48 hrs by MTT assay. The class given is functional, cell-based. The conditions noted are these: SCC-15, 48 h. An outline of the steps: as §3
Data set [5] relates to CAL-27. Kind of data set: Induction of apoptosis in human CAL-27 cells assessed as increase in caspase 3 activity at 2.5 to 5 uM incubated for 24 hrs by flow cytometry. The class given is functional, cell-based. The following applies: dose 2.5 µM. An outline of the steps: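 Cal-27 cells seeded at 5 × 10^5 per well and grown 24 h at 37 °C, then exposed to two concentrations for 24 h. Cells fixed and permeabilised 30 min at 4 °C in the dark, stained 30 min with PE anti-active caspase-3 antibody, and read by flow cytometry at 488 ex/617 em.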

Data set [6] in a line: Selectivity index, ratio of IC50 for human OKF-6/TERT cells to IC50 for human CAL27 cells after 48 hrs by MTT assay. The class given is toxicity. The following applies: OKF-6/TERT cells versus CAL27 cells, read-out: Ratio IC50. An outline of the steps: as §1
Data set [7] has as its system CAL-27. Kind of data set: Induction of mitochondrial membrane potential loss in human CAL-27 cells at 2.5 to 30 uM by flow cytometry. The following applies: dose microM 2.5-30.
A short description of data set [8]: Selectivity index, ratio of IC50 for human OKF-6/TERT cells to IC50 for human HEp-2 cells after 48 hrs by MTT assay. The data set is classed as toxicity. The conditions noted are these: OKF-6/TERT cells versus HEp-2 cells. A digest of the protocol: as §1
For data set [9], the system named is CAL-27. The data set is described as follows: Cytotoxicity against human CAL-27 cells assessed as reduction in cell viability measured after 48 hrs by MTT assay. The following applies: CAL-27, 48 h. The class given is functional, cell-based. An outline of the steps: as §3
Data set [10] in a line: Cytotoxicity against human OKF-6/TERT cells assessed as reduction in cell viability measured after 48 hrs by MTT assay. The following applies: OKF6, 48 h. The class given is cell-based. A digest of the protocol: as §3
The subject of data set [11] is HEp-2. The data set is described as follows: Induction of mitochondrial membrane potential loss in human Hep-2 cells at 2.5 to 30 uM by flow cytometry. The conditions noted are these: dose microM 2.5-30.
Data set [12] has as its system CAL-27. The data set is described as follows: Induction of mitochondrial uncoupling in human CAL-27 cells assessed as oxygen consumption rate measured by Clark-type oxygen electrode method. The following applies: Mitochondria, dose microM 10-50. An outline of the steps: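 Polarographic Clark-electrode assay on 5 × 10^6 trypsinised Cal-27 cells (cultured to 80% confluence). Cells held in 0.6 mL PBS, pH 7.4, at 25 °C with 8.3 mM L-glutamine. Respiration first inhibited with 2.5 μg/mL oligomycin, then compound added at increasing concentrations. OCR compared with full uncoupling by 0.133 μM CCCP.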

Data set [13] concerns CAL-27. The data set is described as follows: Anticlonogenic activity against human CAL-27 cells assessed as reduction in colony formation incubated for 24 hrs followed supplementation with fresh medium without compound measured after 120 hrs by colony formation assay. The class given is functional, cell-based. A digest of the protocol: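 Cal-27 cells, 1 × 10^3 per well, grown 24 h at 37 °C in 5% CO2, then exposed 24 h to a range of concentrations. Medium then replaced with compound-free medium and growth continued 120 h. Colonies stained 30 min with crystal violet (0.5% in methanol), photographed and counted. Three independent experiments; ANOVA with Bonferroni post-test.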

Data set [14] relates to HEp-2. Kind of data set: Induction of apoptosis in human Hep-2 cells at 2.5 uM incubated for 48 hrs by annexin-V FITC and PI staining based flow cytometric analysis. The data set is classed as functional, cell-based. A digest of the protocol: as §2
In data set [15] the test system is CAL-27. Kind of data set: Decrease in intracellular ATP levels in human CAL-27 cells at 10 to 50 uM incubated for 4 hrs by CellTiter-Glo luminescent assay. The conditions noted are these: dose microM 10-50, time 4.0 hrs.
In data set [16] the test system is CAL-27. Kind of data set: Uncoupling of mitochondrial oxidative phosphorylation in human CAL-27 cells assessed as increase in oxygen consumption rate by Clark electrode based assay. The conditions noted are these: Mitochondria.

For `O=C(OCCCCCCCCCC[P+](c1ccccc1)(c1ccccc1)c1ccccc1)c1cccc(O)c1O`, the result with HEp-2 [1], with CAL-27 [3], in the data set on CAL-27 [5], in the data set with CAL-27 [7], with HEp-2 [11] and in the data set on HEp-2 [14] was Active. Moreover, the result in the data set with CAL-27 [15] was Active. In addition, the selectivity ratio at 48 h in data set [2] came to 4.9; in [6] it was 4.7; in [8] it was 2.3. In addition, the IC50 (commonly the concentration needed to halve the response being measured) with HEp-2 [4] worked out at 8.28 µM; with SCC-15, 2.9 µM; in the data set on CAL-27 [9], 1.6 µM; in data set [10], 7.5 µM. Also, the Activity result in the data set with CAL-27 [12] and with CAL-27 [13] was “Dose-dependent effect” in each case.
For `O=C(OCCCCCCCCCC[P+](c1ccccc1)(c1ccccc1)c1ccccc1)c1ccccc1O`, the outcome in the data set with HEp-2 [1], in the data set with CAL-27 [3], with CAL-27 [16], in the data set on CAL-27 [5], in the data set with CAL-27 [7] and with HEp-2 [11] was Active. The outcome in the data set with HEp-2 [14] was Active. The selectivity ratio at 48 h in data set [2] (read-out: Ratio IC50) was determined as 4; in data set [6], 5.5; in data set [8] (read-out: Ratio IC50), 3. In addition, the IC50 in the data set on HEp-2 [4] was found to be 4.28 µM; in the data set with SCC-15, 3.2 µM; in the data set on CAL-27 [9] it was 2.3 µM; in data set [10], 12.7 µM. The Activity entry with CAL-27 [12] and in the data set on CAL-27 [13] was “Dose-dependent effect” in each case.
Consider `O=C(OCCCCCCCCCC[P+](c1ccccc1)(c1ccccc1)c1ccccc1)c1cc(O)c(O)c(O)c1`, for which the outcome in the data set with HEp-2 [1], in the data set with CAL-27 [3], in the data set on CAL-27 [16], in the data set on CAL-27 [5], with CAL-27 [7] and in the data set on HEp-2 [11] was Active. For the same compound, the result in the data set with HEp-2 [14] was Active. The selectivity ratio at 48 h in data set [2] (read-out: Ratio IC50) was 4.4; in data set [6], 3.8; in data set [8] (read-out: Ratio IC50), 1. The IC50 amounted to 12.5 µM in the data set with HEp-2 [4], 3 µM in the data set on SCC-15, 3.4 µM in the data set on CAL-27 [9] and 13.1 µM in data set [10]. The Activity result in the data set on CAL-27 [12] and in the data set with CAL-27 [13] was “Dose-dependent effect” each time.
As to `O=C(OCCCCCCCCCC[P+](c1ccccc1)(c1ccccc1)c1ccccc1)c1cc(O)ccc1O`, the result with HEp-2 [1], in the data set with CAL-27 [3], in the data set with CAL-27 [5], in the data set on CAL-27 [7], in the data set on HEp-2 [11] and in the data set with HEp-2 [14] was Active. Also, the outcome with CAL-27 [15] was Active. The selectivity ratio at 48 h in [2] (read-out: Ratio IC50) was determined as 4.9; in data set [6], 6; in data set [8] (read-out: Ratio IC50), 2.3. Besides, the IC50 was found to be 5.66 µM in the data set on HEp-2 [4], 2.7 µM in the data set on SCC-15, 2.2 µM in the data set on CAL-27 [9] and 13.2 µM in data set [10]. Moreover, the Activity entry in the data set on CAL-27 [12] and with CAL-27 [13] was “Dose-dependent effect” in each case.
